MPTP inh: permeability transition pore inhibition. AID 602449. inhibition, % at 10 µM. 360,000 tested, 1.4% active. isolated mouse mitochondria, Ca2+ swelling absorbance, 30 min;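 active means inhibition of 50% or more, scaled per plate between neutral and stimulator controls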;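 further: 0% = DMSO wells given calcium and 100% = 1 mM EGTA wells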
OX1R antag-1: OX1R (human) antagonism. O43613. OX1R-expressing cells, FRET antagonist read-out. inhibition, % at 6.6 µM. 330,000 tested, 1.8% active. AID 485270; in the data active means inhibition mostly above about 38%, no sharp cut-off; inactive means mostly below about 40%;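 further: 0% = agonist challenge alone and 100% = reference antagonist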
Target sequence (O43613 whole entry, looked up): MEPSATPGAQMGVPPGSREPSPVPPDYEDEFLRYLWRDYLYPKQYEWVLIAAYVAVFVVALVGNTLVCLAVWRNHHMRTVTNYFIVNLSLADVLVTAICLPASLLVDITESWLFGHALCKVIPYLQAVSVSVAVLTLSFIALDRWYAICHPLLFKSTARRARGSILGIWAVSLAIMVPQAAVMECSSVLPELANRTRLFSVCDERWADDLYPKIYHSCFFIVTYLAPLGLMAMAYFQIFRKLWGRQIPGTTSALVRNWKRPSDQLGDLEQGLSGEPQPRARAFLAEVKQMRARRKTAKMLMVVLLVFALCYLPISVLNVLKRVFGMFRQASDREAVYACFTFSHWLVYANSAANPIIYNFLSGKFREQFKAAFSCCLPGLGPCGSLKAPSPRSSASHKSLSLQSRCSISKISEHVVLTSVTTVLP
CHO parental Ca: counter-screen: ATP calcium response change in parental CHO cells. parental CHO-K1, ATP-induced calcium, Fluo-8 fluorescence. inhibition, % at 5.6 µM. 330,000 tested, 0.63% active. AID 463079;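 active means inhibition above that plate's mean sample inhibition plus 3 SD, cut at about 26% in these data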;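 further: 0% = ATP-challenged DMSO wells and 100% = DMSO wells without ATP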
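Assay system: untransfected parental CHO cell line. Also added: ATP agonist challenge. Dosing: one dose, 5.6 µM nominal. Measured by: Fluo-8 fluorescence. Read-out: % inhibition. Benchmarks: ATP wells versus no-ATP DMSO wells. Repeats: no replicates.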
GPR7 antagonist: blocks human GPR7 receptor signaling; P48145; GPR7-expressing cells, fluorescence antagonist assay; inhibition, % at 4.4 µM; 290,000 tested, 1.1% active; in the data active means inhibition above about 16%, passing the limit was not always enough;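 further: cells stimulated with the agonist NPW; 0% = agonist with vehicle and 100% = vehicle without agonist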
OX1R antag-2: human HCRTR1 antagonism. O43613. 330,000 tested, 0.43% active. inhibition, % at 5 µM. CHO/OX1R cells, Fluo-8 calcium fluorescence, orexin A;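 active means inhibition above its plate's threshold, mean inhibition of all tested compounds on the plate plus 3 SD, cut at about 37% in these data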;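 further: 0% = orexin A challenge wells and 100% = SB-334867-A antagonist wells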
MPTP counter: mitochondrial membrane potential, counter-screen; shares compounds with MPTP inh; isolated mitochondria, Rhodamine 123 fluorescence; inhibition, % at 10 µM; 5,000 tested, 78% active; in the data active means inhibition above about 22%;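 further: 0% = DMSO vehicle and 100% = positive control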
MPTP swell DR: dose response confirmation of mitochondrial permeability transition pore inhibitors; isolated mitochondria swelling, absorbance; 780 tested, 58% active; AID 651561; IC50, µM; shares compounds with MPTP inh; in the data active means IC50 below about 20 µM
MPTP cs DR: counter-screen for mitochondrial permeability transition pore inhibitors, dose response; shares compounds with MPTP inh; IC50, µM; isolated mitochondria counterscreen, fluorescence read-out; 780 tested, 49% active; in the data active means IC50 below about 80 µM
Starred values were filed as active, the others as inactive; i = inactive; . = no result shown; ! = not active in a repeat. Only some compounds are listed: those with a hit (about 3.8% of all), similar ones and a draw of the others.

SMILES	MPTP inh	OX1R antag-1	CHO parental Ca	GPR7 antagonist	OX1R antag-2	MPTP counter	others
CC(C)(C)NC(=O)CN(Cc1ccc2c(c1)OCO2)C(=O)CNC(=O)c1cccs1	.	14.1	-11.5	2.2	-33.6	.
Cc1csc(N=Nc2ccc(N(C)C)cc2)[n+]1[O-]	67.7*	.	.	.	.	-21.6	MPTP swell DR=i;MPTP cs DR=>80
Cc1noc(NS(=O)(=O)c2ccc(NC(=O)Nc3ccc(Cl)c(Cl)c3)cc2)c1C	84.0*	-10.1	15.6	-3.8	25.3	75.2*
CCCCCCCCCCS(=O)(=O)N/N=C/c1ccc(O)cc1	79.2*	9.7	-8.5	-2.4	-4.1	56.2*
Cc1cccc(C)c1NC(=O)CN(C)C(=O)Cc1cccc(C(F)(F)F)c1	0.8	0.8	-4.8	3.1	-12.9	.
N#CC1=C(SCC(=O)NC2CC2)NC(=O)C(C#N)C12CCCCC2 (configuration not stated)	-0.1	3.9	5.1	-4.4	-11.7	.
CCC(CC)NC(=O)Nc1ccc(F)cc1F	1.8	3.4	-3.1	-8.1	-3.7	.
CCc1ccc(NC(=O)Cc2ccc(OC)cc2)cc1	.	7.7	3.1	6.0	-11.4	.
Nc1nnc(CC(=O)N/N=C/c2cc([N+](=O)[O-])cc(Br)c2O)s1	53.3*	49.2	-2.8	0.9	-3.1	-11.8
O=C(Nc1ccc(S(=O)(=O)N2CCOCC2)cc1)c1ccc([N+](=O)[O-])o1	2.5	63.1	-5.5	5.8	3.8	.
Cc1ccc(/C([O-])=C(/C(=S)Nc2ccc(SC(F)F)cc2)[n+]2ccccc2)cc1[N+](=O)[O-]	64.1*	8.3	-4.8	-13.4	-0.7	80.0*
COc1ccc(C(=O)c2ccc(Br)cc2)c2ccccc12	3.1	12.5	-22.3	.	-13.7	.
CCOC(=O)c1ccc(NC(=O)CSc2nncn2-c2cccnc2)cc1	-1.0	10.1	-7.4	-7.6	-11.2	.
Cc1ccc(CNC(=O)c2[nH]c(C(F)(F)F)nc2-c2ccccc2)cc1	-0.9	.	.	.	.	.
CC(C)(C)OC(=O)NCCCCCc1cn([C@@H](CO)C(=O)NCCCCCCCCCCC(=O)N2CCN(C(=O)OC(C)(C)C)CC2)nn1	98.8*	71.0*	95.7*	.	74.2*	108.5*
CCOc1ccc2nc(N3C(=O)/C(=C/c4ccccc4)NC3=S)sc2c1	84.0*	15.8	15.4	3.9	6.4	15.4
Cc1ccc(NC(=S)/C(=C(\[O-])c2ccc(C)c([N+](=O)[O-])c2)[n+]2ccccc2)cc1C	.	28.4	-18.1	-9.7	-27.8	.
CCn1cc(C(=O)N2CCN(c3ccc(F)cc3)CC2)c2cc(OC)c(OC)cc2c1=O	1.4	13.8	-15.4	-11.3	-17.4	.
O=C(/C=C/c1ccc(O)c(O)c1)c1ccccc1O	73.3*	26.3	5.5	1.7	-5.4	62.8*
CC(C)N1CCc2c(sc(NC(=O)c3cc(-c4cccs4)nc4ccccc34)c2C(N)=O)C1	82.6*	12.1	18.0	6.6	4.2	-28.7
CCCOc1ccc(C(C(=O)OCCN(CC)CC)c2ccccc2)cc1 (configuration not stated)	82.4*	25.5	-9.3	13.3	-26.8	-0.6	MPTP swell DR=i;MPTP cs DR=73.2*
CCCCNC(=S)Nc1ccc(SC(F)F)cc1	97.8*	26.9	25.9	-7.7	14.5	73.0*
CC(O)CNCCCOc1cccc(Oc2ccccc2)c1 (configuration not stated)	59.9*	9.3	-17.6	12.4	-20.7	-7.2	MPTP swell DR=12.9*;MPTP cs DR=>80
CC(C)COc1ccc(C(=O)Nc2ccccc2[N+](=O)[O-])cc1	53.5*	4.0	-27.1	-6.7	-37.4	-9.9	MPTP swell DR=>100;MPTP cs DR=>80
c1cc(-c2ccsc2)n2cnnc2c1	1.5	.	.	.	.	.
SMILES	MPTP inh	OX1R antag-1	CHO parental Ca	GPR7 antagonist	OX1R antag-2	MPTP counter	others
[O-][n+]1c2c(c3c4non(O)c4ccc31)CCCC2	95.7*	53.8*	6.4	2.6	24.0	83.3*
CCOC(=O)C1(Cc2ccc(Cl)cc2)CCN(C(C)Cc2ccc(O)c(OC)c2)CC1 (configuration not stated)	95.2*	15.3	38.1*	5.5	-15.3	95.1*
CC(C)c1ccccc1NC(=O)Cn1c(/C=C/c2ccccc2)nc2ccccc21	.	8.8	-15.1	-8.8	-23.3	.
Cc1cc(Nc2ccc(F)c(F)c2)nc(-c2ccccc2O)n1	89.9*	13.5	-6.6	-5.2	-9.4	60.1*
O=C(NCC1CCCO1)c1ccc2c(c1)N(Cc1ccccc1)CCS2 (configuration not stated)	-0.8	28.3	-27.8	-1.1	-21.2	.
Cc1cccc(CSCCNC(=S)Nc2ccccc2)c1	82.2*	10.3	-19.9	-13.4	-12.5	78.8*
Cc1nc2ccccc2nc1SCC(=O)c1ccccc1	75.3*	39.1	52.0*	-5.2	16.7	70.9*
O=C(NNC1=Nc2cccc3cccc1c23)c1ccc(Br)cc1	82.8*	11.1	-2.6	-13.4	-11.9	67.0*
COc1ccc(-c2nc3ccc([N+](=O)[O-])cc3[nH]2)cc1	58.5*	18.6	-0.1	10.5	-9.1	52.6*
O=C1NC(=O)C([N+](=O)[O-])=C(O)C1=O	-2.1	.	.	.	.	.
CC(C)n1c(CSCc2ccc(Cl)cc2Cl)n[nH]c1=S	1.6	26.4	-17.4	-6.7	-10.7	.
O=C(O)c1nn(-c2ccccc2)ccc1=O	12.7	11.5	4.9	-1.1	-13.1	.
OC(c1cc(-c2cccc(Cl)c2)nc2ccccc12)C1CCCCN1 (configuration not stated)	81.6*	.	.	.	.	-19.3	MPTP swell DR=3.56*;MPTP cs DR=29*
Cc1cccc(C(=O)Oc2ccccc2/C=N/Nc2ccc([N+](=O)[O-])cc2)c1	67.0*	8.2	0.0	-9.2	-14.1	77.5*
O=C(Nc1cccc(Cl)c1)Nc1cc(S(=O)(=O)N2CCOCC2)ccc1N1CCCC1	87.0*	10.0	-3.1	-3.7	-6.6	74.9*
CCC(=O)N1CCc2cc(S(=O)(=O)NCCC(=O)N3CCc4ccccc4C3)ccc21	76.4*	29.7	7.8	9.2	-8.0	61.1*
O=C(Nc1ccc(Br)cc1F)c1ccncc1	-3.1	12.7	4.5	-8.5	-6.7	.
CN1/C(=C\C(=O)Nc2cccc(Cl)c2)C(C)(C)c2ccccc21	103.6*	34.4	5.8	-5.4	-33.5	81.9*
CC1(C)CC(=Cc2cc(O)ccc2[N+](=O)[O-])C(=O)c2ccccc21	91.1*	.	.	.	.	93.7*
CCOc1cc(C(=O)Nc2ccccc2F)cc(Br)c1OCC	5.5	19.2	-28.5	-11.9	-45.0	.
COc1ccc(NC(=O)C2Cc3ccccc3O/C2=N\O)cc1 (configuration not stated)	-0.5	.	.	-4.0	.	.
COc1ccc(-c2cc(C(=O)N3CCN(c4ccc(F)cc4)CC3)no2)cc1OC	0.9	12.5	-16.7	-2.5	-41.9	.

Assay outcomes (PubChem BioAssay)
